Source: PubChem (several laboratories)
An excerpt weighted towards active compounds, which were near 0.99% of everything screened.
Tn7 DDE FP – disrupts Tn7 cyclic peptide binding to fibrin D-Dimer-E complex; P02675; FP displacement of FITC-Tn7 peptide from fibrin DD(E); 0% = median of compound wells per plate; inhibition, % at 8.3 µM; 370,000 compounds, 0.13% hits;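 active means inhibition above the mean of compounds falling within the control limits plus 3 SD of them, cut at about 14% in these data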;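 further: 0% = plate median of compound wells and 100% = 10 µM Aha-Tn7 peptide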
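Assay system: human fibrin DD(E) protein / Input: 2 µM fibrin DD(E) / Benchmarks: high control of 10 µM Aha-Tn7 peptide / Measured by: fluorescence polarization of the labelled Tn7 tracer / Medium: Tris buffer with calcium and detergent, pH 7.8 / Timing: 10 min compound pre-incubation, 3 h probe incubation at room temperature / Repeats: one replicate per compound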
Ins promoter up – MIN6 insulin promoter up-regulation; MIN6 insulin promoter-GFP reporter, high-content imaging; active compounds read high; z-score at 5 µM; 190,000 compounds, 0.3% hits;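 active means z-score above 3 at 5 µM with at least 500 cells counted in the well; inconclusive means wells under 500 cells, flagged as cytotoxic or low count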
ABCG2 block – inhibitors of human ABCG2 transporter, ABCB1 counter-screen. IgMXP3 cells, JC-1 efflux, flow cytometry. 190,000 compounds, 0.1% hits. Q9UNQ0. inhibition, % at 6.6 µM. AID 1325;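 active means inhibition above 80%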;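 further: 0% = DMSO and 100% = nicardipine control wells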
Target sequence (Q9UNQ0 whole entry, looked up): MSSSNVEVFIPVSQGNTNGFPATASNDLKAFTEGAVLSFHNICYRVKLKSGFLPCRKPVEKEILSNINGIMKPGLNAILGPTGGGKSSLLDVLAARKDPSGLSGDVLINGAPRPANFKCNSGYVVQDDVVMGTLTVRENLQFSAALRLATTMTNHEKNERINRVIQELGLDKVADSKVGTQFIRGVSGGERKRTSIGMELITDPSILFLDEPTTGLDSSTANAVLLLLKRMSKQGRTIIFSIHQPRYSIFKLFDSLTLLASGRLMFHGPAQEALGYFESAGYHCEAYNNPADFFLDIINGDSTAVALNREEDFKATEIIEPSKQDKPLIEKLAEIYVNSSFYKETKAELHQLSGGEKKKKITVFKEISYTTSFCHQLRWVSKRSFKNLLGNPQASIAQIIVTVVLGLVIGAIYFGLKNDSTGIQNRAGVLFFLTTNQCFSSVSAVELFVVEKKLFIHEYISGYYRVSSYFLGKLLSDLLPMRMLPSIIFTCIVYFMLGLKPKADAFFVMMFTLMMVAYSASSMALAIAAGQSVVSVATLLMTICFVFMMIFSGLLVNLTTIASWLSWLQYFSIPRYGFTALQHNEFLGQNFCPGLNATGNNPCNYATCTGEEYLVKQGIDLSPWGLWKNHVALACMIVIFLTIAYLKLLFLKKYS
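test system = two drug-resistant human cell lines, ABCG2 and ABCB1 | amount = 3 million cells/mL final, two lines in 1:1 ratio | reagent = JC-1 transporter substrate | doses = one concentration, 6.6 µM final | incubation = 10 min at 25 °C | signal = flow cytometric JC-1 green MFI at 530 nm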
ABCB1 inh – inhibitors of human ABCB1 transporter, ABCG2 counter-screen; P08183; CCRF-Adr cells, JC-1 efflux, flow cytometry; inhibition, % at 6.6 µM; 190,000 compounds, 0.067% hits; AID 1326; in the data active means inhibition above about 40%;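 further: 0% = vehicle and 100% = reference inhibitor; higher value means more JC-1 retained so stronger ABCB1 efflux block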
GRK2 inh – blocks RNA aptamer binding to human GRK2. P25098. bead flow cytometry, FAM-aptamer displacement from GRK2. inhibition of aptamer binding, % at 10 µM. 330,000 compounds, 0.59% hits;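 active means inhibition of aptamer binding above 40%, roughly 3 SD of noise, on plates passing a quality check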;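 further: median bead fluorescence of bound FAM aptamer so fluorescent compounds give negative values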
DDE Tn6 FP inh – DD(E)-Tn6 binding inhibition, primary FP screen; Fibrin DD(E) TRITC-Tn6 fluorescence polarization displacement; inhibition, % at 8.3 µM; 370,000 compounds, 0.21% hits; AID 720509;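 active means inhibition above a per-campaign cutoff: mean of compounds within control limits plus 3 SD, cut at about 15% in these data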;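 further: 0% = median of all compound wells on the plate and 100% = blocking peptide control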
ABCB1 confirm – confirmation of human ABCB1 transporter inhibitors, ABCG2 counter-screen | shares compounds with ABCG2 block | CCRF-Adr cells, JC-1 efflux, flow cytometry | inhibition, % at 6.6 µM | 270 compounds, 7% hits | AID 1451;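 active means inhibition of pump activity above 50%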;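 further: 0% = DMSO and 100% = nicardipine full pump inhibition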
ABCG2 single pt – inhibits human ABCG2 efflux, confirmed at single point | shares compounds with ABCG2 block | IgMXP3 cells, JC-1 efflux, flow cytometry | inhibition, % at 6.6 µM | 270 compounds, 6% hits | AID 1453;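 active means inhibition above 50%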;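 further: 0% = DMSO wells and 100% = nicardipine pump inhibitor wells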
IgMXP3 autofluor – counter-screen for ABCG2 inhibitors: compound fluorescence in IgMXP3 cells; shares compounds with ABCG2 block; compound autofluorescence 488/530 nm, flow; active compounds read high; fluorescence at 6.6 µM; 270 compounds, 30% hits; AID 1480;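 active means fluorescence in ABCG2-expressing cells above the plate's control-well mean plus 3 SD, cut at about 15 in these data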;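 further: median cell fluorescence with compound minus that of DMSO-treated control cells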
CCRF autofluor – CCRF-Adr autofluorescence flag for ABCB1 confirmation | shares compounds with ABCG2 block | 270 compounds, 30% hits | CCRF-Adr cells, compound autofluorescence 488/530 nm, flow cytometry; active compounds read high | fluorescence at 6.6 µM;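 active means fluorescence beyond the plate control mean plus 3 SD, with a fluorescence-to-maximum score over 2, cut at about 25 in these data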
Numbers without * were called inactive; u = inconclusive; x = not tested or not shown.

SMILES	Tn7 DDE FP	Ins promoter up	ABCG2 block	ABCB1 inh	GRK2 inh	DDE Tn6 FP inh	ABCB1 confirm	ABCG2 single pt	IgMXP3 autofluor	CCRF autofluor
CC(Cc1cccs1)NC(=S)Nc1ccc(Cl)c(Cl)c1 (centres undefined)	6.5	0.63	61.2	0.8	5.0	-0.4	-4.4	7.0	3.16	10.2
Cc1cc(C)c(C#N)c(SCc2c(F)cccc2[N+](=O)[O-])n1	1.9	0.04	92.1*	4.7	0.0	-3.7	3.2	51.5*	-2.04	-4.54
CCCCC#CC(CC)NCc1ccc(OC)cc1OC (centres undefined)	-4.5	x	x	x	x	6.7	x	x	x	x
COc1ccc(-c2cc(C#N)nc(Oc3ccc(Cl)cc3)n2)cc1	-3.6	-0.02	83.5*	-0.1	1.0	3.0	11.4	9.9	34.8*	25.6*
COc1ccc([N+](=O)[O-])cc1NC(=O)C(C)Sc1ccc(C)cc1 (centres undefined)	-5.0	0.12	81.7*	1.7	0.0	0.7	5.4	34.6	3.61	3.81
Cc1cc(C)c(C#N)c(SCc2ccccc2[N+](=O)[O-])n1	-0.3	-0.21	100.6*	7.2	0.0	-4.1	6.5	48.4	-1.09	-1.99
O=C(Nc1nc2ccc([N+](=O)[O-])cc2s1)c1c(F)cccc1F	-2.1	-0.59	80.4	1.3	0.0	2.6	-0.2	30.0	-3.39	-5.69
CCCCCn1c(CN2CCN(Cc3ccccc3)CC2)nc2c1c(=O)n(C)c(=O)n2C	-4.0	x	27.9	56.5*	0.0	2.2	22.8	14.0	0.81	-2.39
CCc1ccc2oc(-c3ccc(OC)cc3)cc(=Nc3c(C)n(C)n(-c4ccccc4)c3=O)c2c1	5.4	-1.26	96.9*	44.4*	1.0	1.9	28.1	40.7	0.21	1.61
CC1CCN(c2ccc(C(=O)O)cc2NS(=O)(=O)c2ccccc2)CC1	5.8	x	x	x	x	7.5	x	x	x	x
O=C1S/C(=C/c2ccc(N3CCOCC3)o2)C(=O)N1Cc1c(F)cccc1Cl	1.0	x	135.9*	4.7	0.0	2.6	-11.6	2.9	248*	49.4*
Cc1ccc(S(=O)(=O)N2CCCCC2)cc1NC(=O)CCN1C(=O)C2CC=CCC2C1=O (centres undefined)	-3.5	x	x	x	0.0	0.7	x	x	x	x
Fc1ccc(OCc2nnc(-c3ccccc3Br)o2)c(Cl)c1	0.2	x	x	x	0.0	10.2	x	x	x	x
CC(C)N(Cc1cn(Cc2ccccc2)nn1)S(=O)(=O)c1ccc(F)cc1Br	-2.0	x	x	x	x	1.3	x	x	x	x
O=c1c([N+](=O)[O-])c(Cl)c2ccccc2n1Cc1ccccc1	1.2	x	x	x	x	-5.7	x	x	x	x
O=C(NCc1ccco1)C1CCCN(S(=O)(=O)c2ccc(F)cc2)C1 (centres undefined)	3.6	x	x	x	x	5.0	x	x	x	x
CC(C)n1c(O)c(N=NC(=O)Cn2ccc(C(F)(F)F)n2)c2ccccc21	-1.4	0.25	88.8*	1.4	0.0	10.0	16.5	16.9	2.86	28*
CC1=C(/C=C/C(C)=N\NC(=O)c2ccncc2)C(C)(C)CCC1	4.9	-0.24	0.1	-0.4	0.0	-0.5	x	x	x	x
CNc1nc2cc([N+](=O)[O-])c([N+](=O)[O-])cc2nc1NC	3.3	u	123.6*	0.2	5.0	-2.8	47.7	69.3*	20.8*	30.5*
Cc1cc(C)c(N2C(=O)CC(Sc3ccccc3N)C2=O)c(C)c1 (centres undefined)	2.3	x	x	x	x	-5.9	x	x	x	x
CN(C)c1ccc(/C=C2\N=C(c3ccc(Cl)c([N+](=O)[O-])c3)NC2=O)cc1	-3.1	x	83.4*	83.0*	0.0	-0.2	3.5	5.5	74.7*	93.7*
